{"source": "paper PMC6911266", "about": "(Nature, 2019)", "molecules": {"B1": {"name": "PfCRT 7G8 (Plasmodium falciparum 7G8) (protein)", "chain": "MKFASKKNNQKNSSKNDERYRELDNLVQEGNGSRLGGGSCLGKCAHVFKLIFKEIKDNIFIYILSIIYLSVSVMNTIFAKRTLNKIGNYSFVTSETHNFICMIMFFIVYSLFGNKKGNSKERHRSFNLQFFAISMLDACSVILAFIGLTRTTGNIQSFVLQLSIPINMFFCFLILRYRYHLYNYLGAVIIVVTIALVEMKLSFETQEENSIIFNLVLISSLIPVCFSNMTREIVFKKYKIDILRLNAMVSFFQLFTSCLILPVYTLPFLKQLHLPYNEIWTNIKNGFACLFLGRNTVVENCGLGMAKLCDDCDGAWKTFALFSFFDICDNLITSYIIDKFSTMTYTIVSCIQGPALAIAYYFKFLAGDVVREPRLLDFVTLFGYLFGSIIYRVGNIILERKKMRNEENEDSEGELTNVDSIITQ"}, "B2": {"name": "Fab CTC (Fab, V domains shown)", "VH": "EVQLVESGGGLVQPGGSLRLSCAASGFNVSYSYIHWVRQAPGKGLEWVASIYPYSGYTSYADSVKGRFTISADTSKNTAYLQMNSLRAEDTAVYYCARYGSNYSFWYRGSSVTYAIDYWGQGTLVTVSS", "VL": "DIQMTQSPSSLSASVGDRVTITCRASQSVSSAVAWYQQKPGKAPKLLIYSASSLYSGVPSRFSGSRSGTDFTLTISSLQPEDFATYYCQQSSTWPITFGQGTKVEIK"}}, "key": {"PfCRT 7G8 [1]": {"target": "T1, PfCRT 7G8 (Plasmodium falciparum, UniProt W7FI62)", "T1 sequence (W7FI62 1-424)": "B1 chain", "assay": "Scintillation proximity assay", "assay_type": "binding", "details": "for competition of [3H]-Arg binding (in words): 125 nM [3H]-Arg, 1 μM CQ or PPQ, 0.1 μM amodiaquine, 1 mM Arg, Lys or Leu"}, "PfCRT 7G8 [2]": {"target": "T1, PfCRT 7G8", "assay_type": "biochemical"}, "[3]": {"system": "P. falciparum WT (3D7) parasite line", "assay": "Parasite drug susceptibility assay", "assay_type": "cell-based, Plasmodium falciparum", "details": "72 h, asynchronous asexual blood stages", "outline": "(§1)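 Asynchronous asexual blood-stage parasites were seeded at 0.3% parasitemia and 1% hematocrit into 2-fold, 10-point test compound dilutions. Incubation was 72 h at 37°C under 5% O2/5% CO2/90% N2. Final parasitemia was read by flow cytometry. IC50 came from nonlinear regression, 4 independent assays in duplicate, with two-tailed Mann-Whitney U tests.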"}, "[4]": {"system": "P. falciparum 7G8^7G8 parasite line", "assay": "Parasite drug susceptibility assay", "assay_type": "cell-based, Plasmodium falciparum", "details": "72 h, asynchronous asexual blood stages", "outline": "as §1"}, "[5]": {"system": "P. falciparum 7G8^7G8+F145I parasite line", "assay": "Parasite drug susceptibility assay", "assay_type": "cell-based, Plasmodium falciparum", "details": "72 h, asynchronous asexual blood stages", "outline": "as §1"}, "[6]": {"system": "P. falciparum 7G8^7G8+C350R parasite line", "assay": "Parasite drug susceptibility assay", "assay_type": "cell-based, Plasmodium falciparum", "details": "72 h, asynchronous asexual blood stages", "outline": "as §1"}, "[7]": {"system": "P. falciparum Dd2^Dd2 parasite line", "assay": "Parasite drug susceptibility assay", "assay_type": "cell-based, Plasmodium falciparum", "details": "72 h, asynchronous asexual blood stages", "outline": "as §1"}, "PfCRT 7G8+C289A": {"target": "T2, PfCRT 7G8+C289A (Plasmodium falciparum, UniProt W7FI62, C289A)", "T2 sequence (W7FI62 1-424 C289A)": "B1 chain with C289A", "assay": "Transport", "assay_type": "biochemical", "details": "read-out: IC50 (concentration yielding half-maximal reduction of [3H]-CQ transport); 100 nM [3H]-CQ, 1 min", "outline": "(§2)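 Proteoliposomes with the PfCRT variant (40 ng PfCRT per assay) have a lumen of 100 mM KPi, pH 7.5, with 2 mM β-mercaptoethanol. They are diluted into 100 mM Tris/Mes, pH 5.5, with 100 nM [3H]-CQ (5.45 Ci/mmol) and increasing β-mercaptoethanol, and uptake runs for 1 min. Values are corrected for mock uptake on nitrocellulose filters and for control liposomes lacking PfCRT. IC50 is the β-mercaptoethanol concentration halving transport.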"}, "PfCRT 7G8+C301A": {"target": "T3, PfCRT 7G8+C301A (Plasmodium falciparum, UniProt W7FI62, C301A)", "T3 sequence (W7FI62 1-424 C301A)": "B1 chain with C301A", "assay": "Transport", "assay_type": "biochemical", "outline": "as §2"}, "[8]": {"substrate": "N=C(N)NCCC[C@H](N)C(=O)O", "assay": "cells, lysate or membranes named"}, "[9]": {"target": "T4, Plasmodium falciparum chloroquine resistance transporter PfCRT, 7G8 isoform (Plasmodium falciparum (isolate 7G8), UniProt W7FI62)", "assay": "radioligand binding"}, "[10]": {"target": "T4, Plasmodium falciparum chloroquine …", "assay": "radioligand binding", "remark": "listed apart in the source"}, "[11]": {"target": "T4, Plasmodium falciparum chloroquine …", "assay": "radioligand binding", "remark": "listed apart in the source"}, "[12]": {"details": "read-out: IC50 (concentration yielding half-maximal reduction of [3H]-CQ transport), 100 nM [3H]-CQ, 1 min"}}, "note": "Changes are numbered by the printed parent chain. Values joined by “and” are separate entries in the source; they are usually repeats but may differ in a detail not shown here. Equal values may be shown once. Read-outs that look alike come from different tables or passages of the source."}
{"molecule": "CCN(CC)Cc1cc(Nc2ccnc3cc(Cl)ccc23)ccc1O", "note": "[amodiaquine]", "values": [{"measurement": "competition of [3H]-Arg binding (in words)", "setting": "PfCRT 7G8 [1]", "value": "effectively competed"}]}
{"molecule": "N=C(N)NCCC[C@H](N)C(=O)O", "note": "[Arg, arginine]", "values": [{"measurement": "competition of [3H]-Arg binding (in words)", "setting": "PfCRT 7G8 [1]", "value": "effectively competed"}, {"measurement": "EC50", "setting": "PfCRT 7G8 [1]; half-maximal binding constant (EC50) of [3H]-Arg binding, SPA, isotopic dilution of 125 nM [3H]-Arg with non-radiolabeled Arg", "value": "~400 µM and 397 µM"}, {"measurement": "Vmax, transport in proteoliposomes", "setting": "PfCRT 7G8 [2]; initial rates over 3 s, Michaelis-Menten fit", "value": 190, "unit": "nmol/mg/min"}, {"measurement": "time course of uptake (in words)", "setting": "PfCRT 7G8 [2]; pH gradient 5.5–7.5 and membrane potential (valinomycin)", "value": "maximal within one minute"}]}
{"molecule": "CCNCCCC(C)Nc1ccnc2cc(Cl)ccc12", "note": "(stereo not drawn) [md-CQ, monodesethyl-chloroquine]", "values": [{"measurement": "IC50", "setting": "[3]", "value": "0.0486 ± 0.0031", "unit": "µM"}, {"measurement": "IC50", "setting": "[4]", "value": "0.919 ± 0.125", "unit": "µM"}, {"measurement": "IC50", "setting": "[5]", "value": "0.0478 ± 0.0025", "unit": "µM"}, {"measurement": "IC50", "setting": "[6]", "value": "0.0365 ± 0.002", "unit": "µM"}, {"measurement": "IC50", "setting": "[7]", "value": "1.8 ± 0.199", "unit": "µM"}]}
{"molecule": "NCCCC[C@H](N)C(=O)O", "note": "[lysine]", "values": [{"measurement": "competition of [3H]-Arg binding (in words)", "setting": "PfCRT 7G8 [1]", "value": "effectively competed"}]}
{"molecule": "COc1ccc(CCN(C)CCCC(C#N)(c2ccc(OC)c(OC)c2)C(C)C)cc1OC", "note": "(stereo not drawn) [verapamil]", "values": [{"measurement": "inhibition of [3H]-CQ and [3H]-Arg uptake (in words)", "setting": "PfCRT 7G8 [2]", "value": "partial to strong inhibition"}]}
{"molecule": "OCCS", "note": "[β-mercaptoethanol]", "values": [{"measurement": "IC50", "setting": "PfCRT 7G8+C289A", "value": "2580 ± 390", "unit": "µM"}, {"measurement": "remaining [3H]-CQ transport activity", "setting": "PfCRT 7G8+C301A; compared to the activity in the absence of the reducing agent", "value": "60.2 ± 8.2", "unit": "%"}, {"measurement": "IC50", "setting": "PfCRT 7G8+C301A; [12]", "value": "4170 ± 160", "unit": "µM"}, {"measurement": "IC50", "setting": "PfCRT 7G8 [2]; [12]", "value": "1240 ± 140", "unit": "µM"}]}
{"molecule": "B1", "values": [{"measurement": "Km", "setting": "[8]", "value": "1.30 ± 0.20", "unit": "µM"}, {"measurement": "Vmax", "setting": "[8]", "value": "189.2 ± 9.1", "unit": "nmol/mg/min"}]}
{"molecule": "B2", "values": [{"measurement": "IC50", "setting": "[9]", "value": 0.15, "unit": "µM"}, {"measurement": "IC50", "setting": "[10]", "value": 0.2, "unit": "µM"}, {"measurement": "IC50", "setting": "[11]", "value": 0.18, "unit": "µM"}]}
